Measurements as given in ChEMBL document CHEMBL1139204, “Synthesis and biological activity of 5-aza-ellipticine derivatives” (Bioorg Med Chem Lett, 2007).
The source made the active and inactive calls. No cut-off for these calls is given here.

Columns and labels:
HCT-116 = assay: Growth inhibition of human HCT116 cells by MTT assay; format: functional, cell-based
Summary of the method: (§1)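 MTT cytotoxicity assay in human colon adenocarcinoma HCT116 cells and murine NIH 3T3 fibroblast cells treated with the novel 5-aza-ellipticine derivatives; toxicity read by MTT reduction.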

NIH3T3 = assay: Growth inhibition of mouse NIH3T3 cells by MTT assay; format: cell-based; summary of the method: as §1
Homo sapiens = species: Homo sapiens; assay: Inhibition of topoisomerase 2-mediated kDNA de-catenation
Summary of the method: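 Topoisomerase II decatenation of kinetoplast DNA (kDNA), run with a commercial kit following the manufacturer's recommended procedure. Decatenation depends on topo II double-strand break and re-ligation. A known topo II-active reference agent served as positive control.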

Structure (SMILES)	IC50 (HCT-116) [nM]	IC50 (NIH3T3) [nM]	Activity (Homo sapiens)
CC[n+]1c2ccnc(O)c2c(C)c2c3cc(OC)ccc3[nH]c21	3000	–	–
CC[n+]1c2ccnc(NCCCNCCCN)c2c(C)c2c3cc(OC)ccc3[nH]c21	400	–	–
COc1ccc2[nH]c3nc4ccnc(NCCCN(C)CCCN)c4c(C)c3c2c1	300	600	Active
COc1ccc2[nH]c3nc4ccnc(Cl)c4c(C)c3c2c1	> 1000	> 1000	–
COc1ccc2[nH]c3c(c(C)c4c(NCCCN5CCN(CCCN)CC5)nccc4[n+]3C)c2c1	> 10000	–	–
COc1ccc2[nH]c3c(C)c4ccnc(NCCCN(C)CCCN)c4c(C)c3c2c1	70	20	–
COc1ccc2[nH]c3c(c(C)c4c(O)nccc4[n+]3C)c2c1	200	–	–
COc1ccc2[nH]c3c(c(C)c4c(NCCCNCCCN)nccc4[n+]3C)c2c1	2000	–	–
Cc1c2ccncc2c(C)c2c1[nH]c1ccccc12 [ELLIPTECINE]	300	3	Active
CC[n+]1c2ccnc(NCCCNCCCNc3nccc4c3c(C)c3c5cc(OC)ccc5[nH]c3[n+]4CC)c2c(C)c2c3cc(OC)ccc3[nH]c21	300	–	–
COc1ccc2[nH]c3nc4ccnc(NCCCNCCCN)c4c(C)c3c2c1	–	1000	–
